Bioassay records as filed in PubChem.
A selection: hits, their analogues and other compounds. The true share with any hit is near 3.5%.
MrgX1 antagonist – antagonists of human MrgX1 receptor. Q96LB2. MRGX1-HEK293 calcium flux, Fluo-4, BAM8-22 antagonism; hits give low values. B-score at 10 µM. 1.3% of 310,000 active. AID 588676;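 active = calcium-response B-score plate-corrected more than 3 library SD below zero, starting fluorescence within 5 deviations, no agonist response on first addition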;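 also: peak minus trough fluorescence over baseline after final BAM8-22 challenge near maximal dose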
Target sequence (Q96LB2 whole entry, looked up): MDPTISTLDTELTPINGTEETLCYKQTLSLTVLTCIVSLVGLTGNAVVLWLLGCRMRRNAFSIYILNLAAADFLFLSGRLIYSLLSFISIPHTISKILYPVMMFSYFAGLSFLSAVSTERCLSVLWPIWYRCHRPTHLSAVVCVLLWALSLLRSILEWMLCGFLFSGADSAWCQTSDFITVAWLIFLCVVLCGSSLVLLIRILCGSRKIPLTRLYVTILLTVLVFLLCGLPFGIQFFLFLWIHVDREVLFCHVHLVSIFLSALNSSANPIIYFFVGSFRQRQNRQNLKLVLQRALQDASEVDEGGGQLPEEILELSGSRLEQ
MrgX1 agonist – activates human MrgX1 receptor signaling. Q96LB2. MrgX1-HEK293 cells, Fluo-4 calcium fluorescence, agonist mode; hits give high values. B-score at 10 µM. 0.44% of 310,000 active. AID 588627;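 active = calcium response B-score plate-corrected fluorescence ratio at least 3 library SD, with starting fluorescence B-score inside 5 SD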
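System – MrgX1-expressing HEK293 cells · Incubation – cells plated overnight, dye loaded 0.5 h 37 °C, 0.5 h room temperature · Technique – kinetic Fluo-4 NW fluorescence of intracellular calcium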
MrgX1 allo act – human MrgX1 positive allosteric modulation, primary screen; Q96LB2; MrgX1-HEK293, Fluo-4 calcium flux, FDSS; hits give high values; B-score at 10 µM; 0.63% of 310,000 active;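 active = plate-corrected calcium response at least 3 library SD above typical, normal starting fluorescence, not activating the receptor alone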;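 also: compound read alongside a low EC10 to EC30 dose of BAM8-22 agonist; peak minus trough fluorescence over baseline measured at the second addition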
RGS4 pot – RGS4 potentiation or activation | 0.92% of 310,000 active | HEK293 M3R/inducible RGS4, carbachol calcium flux Fluo4; hits give low values | B-score at 10 µM | AID 463111;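 active = B-score of the integrated calcium signal more than 4 SD below the library mean, with starting fluorescence not abnormally high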;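 also: negative B-score means reduced calcium response which marks RGS4 activation or potentiation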
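Detection: kinetic calcium fluorescence imaging with Fluo4-AM dye, 2 µM / Material: HEK293 cells with stable M3R and inducible RGS4 / Schedule: recording 10 s baseline at 1 Hz, 100 s post-agonist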
RGS4 inh – human RGS4 inhibition; 0.45% of 310,000 active; HEK293 M3R/RGS4 inducible, Fluo-4 calcium flux; hits give high values; triggered by carbachol at its EC20; P49798; B-score at 10 µM; AID 463165;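 active = B-score, a plate-corrected calcium signal, over three deviations above library mean, with baseline fluorescence within five deviations of library mean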;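 also: RGS4 expression induced by doxycycline in cells with stable M3 receptor; B-score is computed from the integrated fluorescence ratio over baseline after carbachol; higher B-score means a larger calcium signal and so more RGS4 inhibition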
Target sequence (P49798 whole entry, looked up): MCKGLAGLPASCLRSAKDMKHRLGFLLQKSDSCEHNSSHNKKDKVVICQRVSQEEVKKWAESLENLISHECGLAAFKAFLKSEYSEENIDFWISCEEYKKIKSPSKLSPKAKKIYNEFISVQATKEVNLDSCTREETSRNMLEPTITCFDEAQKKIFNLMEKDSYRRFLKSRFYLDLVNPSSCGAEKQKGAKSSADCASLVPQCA
MrgX1 ag reconf – reconfirmed activator of human MrgX1 receptor signaling; activation, % at 10 µM; AID 602412; 78% of 600 active; shares compounds with MrgX1 agonist; MrgX1-HEK293, Fluo-4 calcium fluorescence, FDSS;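 active = calcium signal rise, corrected for plate position, at least 3 library SD high, with starting brightness within 5 such deviations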; also: reference of the scale not given here
HEK293 Ca flux – MrgX1 antagonist counter-screen hit in parental HEK293 cells. 2% of 4,000 active. shares compounds with MrgX1 antagonist. Fluo-4 calcium fluorescence, FDSS. fluorescence ratio F(max-min)/F0 at 10 µM. AID 624111;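 active = duplicate-averaged calcium fluorescence ratio at least three times the standard deviation of buffer wells, a nonspecific response in parental cells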
HEK293 Ca counter – activity in parental HEK293 cells without MrgX1; 0.4% of 4,000 active; shares compounds with MrgX1 antagonist; fluorescence ratio F(max-min)/F0 at 10 µM; parental HEK293 calcium flux, Fluo-4 fluorescence ratio; hits give high values;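 active = calcium fluorescence ratio, averaged over duplicates, at least 3 SD of the buffer-well ratio, meaning a nonspecific response in receptor-free cells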;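 also: untransfected parental HEK293 lacking MrgX1 used as counterscreen for MrgX1 allosteric activators; fluorescence change taken during the second addition on a kinetic imager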
HEK293 Ca cntr2 – counter-screen for MrgX1 activators: effect in parental HEK293 cells. Fluo-4 calcium fluorescence (FDSS); hits give high values. shares compounds with MrgX1 antagonist. fluorescence ratio F(max-min)/F0 at 10 µM. AID 624115. 8.7% of 4,000 active;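 active = calcium fluorescence ratio at least three times the spread of buffer wells, meaning a non-specific response in parental cells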
Active calls of the source: *; i = inactive; . = not tested or not shown.

SMILES	MrgX1 antagonist	MrgX1 agonist	MrgX1 allo act	RGS4 pot	RGS4 inh	MrgX1 ag reconf	HEK293 Ca flux	HEK293 Ca counter	HEK293 Ca cntr2
CCOC(=O)N1CCN(C(=O)c2c[nH]c3ccc(S(=O)(=O)N(C)c4cccc(C)c4)cc3c2=O)CC1	i	34*	i	i	i	191%*	i	i	50*
COc1ccc(C)cc1NC(=O)CN(C)S(=O)(=O)c1ccc2c(c1)CCCN2C(C)=O	i	i	i	i	i	.	.	.	.
O=C(Nc1nc(-c2ccco2)cs1)c1ccccc1	i	i	i	i	i	.	.	.	.
CN1CCc2c(sc3c2C(=O)NC(c2ccc(-c4ccc(Cl)cc4)o2)N3)C1 (centres undefined)	i	31*	i	i	i	i	i	i	i
COc1ccc(C(=O)NC(=S)NNC(=O)c2ccc(C)cc2)cc1	i	149*	i	-7.3*	i	659%*	i	i	133*
Cc1ccc(CN2CCN(Cc3cccc(-n4cccn4)c3)CC2CCO)cc1 (centres undefined)	i	i	i	i	i	.	.	.	.
O=C1Nc2ccccc2C(=O)C1(Cl)Cc1ccccc1 (centres undefined)	i	32*	i	i	i	199%*	i	i	i
O=C(Nc1nnc(-c2ccccc2Cl)o1)c1nc2ccccc2s1	i	103*	i	i	i	433%*	i	i	84*
Cc1cc(C)c2c(=O)n(CC(=O)NC3CCCC3)sc2n1	i	29*	i	i	i	183%*	i	i	i
COC(=O)N1CCCc2cc(C)ccc21	i	i	i	i	i	.	.	.	.
O=C(CC1CCCCC1)c1c(O)c2ccccc2oc1=O	i	87*	i	i	i	428%*	i	i	92*
CCCCC(=O)NNC(=S)NC(=O)c1ccc(C)cc1	i	150*	i	i	i	712%*	i	i	159*
COC(=O)C1CCN(C(=O)COC(=O)c2ccc3[nH]c4c(c3c2)CCCC4)CC1	i	i	i	i	i	.	.	.	.
COc1ccccc1C(=O)COC(=O)CN1C(=O)c2ccccc2C1=O	i	i	i	i	i	.	.	.	.
CCOC(=O)c1c(NC(=O)c2ccccc2C(=O)O)sc2c1CCCC2	i	34*	i	i	i	192%*	i	i	i
Cc1ccc(-c2n[nH]c(=O)c3ccccc23)cc1S(=O)(=O)NCC1CCCO1 (centres undefined)	i	40*	i	i	i	174%*	i	i	i
Oc1ccccc1-c1nnc2n1CCCCC2	i	27*	i	i	i	i	i	i	i
Cc1nn(C)c(C(=O)Nc2cccc(Nc3ccccc3)c2)c1[N+](=O)[O-]	i	i	i	i	i	.	.	.	.
O=C1CC(c2cccs2)c2cc3c(cc2N1)OCO3 (centres undefined)	i	i	i	i	i	.	.	.	.
C=CCNc1ncnc2c1[nH]c1ccc(Cl)cc12	i	65*	i	i	i	353%*	i	i	59*
O=C(c1ccc([N+](=O)[O-])cc1)N(Cc1ccc(Br)cc1)N1C(=O)CCCC1=O	i	71*	i	i	i	521%*	i	i	96*
O=C(NC1CCCCC1)C(c1ccc(F)cc1)N(Cc1ccccc1)C(=O)CN1C(=O)c2ccccc2S1(=O)=O (centres undefined)	i	i	i	i	i	.	.	.	.
Cc1ccc(Nc2c(-c3ccc(C)o3)nc3ncccn23)cc1	i	i	i	i	i	.	.	.	.
CC(C)(C)c1cc(C(c2cccnc2)N2CCN(CCO)CC2)cc(C(C)(C)C)c1O (centres undefined)	i	32*	i	i	i	263%*	i	i	53*
Cc1ccc(C(C[N+](=O)[O-])c2c(N)n(C)c(=O)n(C)c2=O)cc1 (centres undefined)	i	i	i	i	i	.	.	.	.
SMILES	MrgX1 antagonist	MrgX1 agonist	MrgX1 allo act	RGS4 pot	RGS4 inh	MrgX1 ag reconf	HEK293 Ca flux	HEK293 Ca counter	HEK293 Ca cntr2
Cc1ccccc1-n1c(CSC(=N)N)nc2ccccc2c1=O	i	43*	i	i	i	221%*	i	i	i
N=C(N)SCc1nc2ccccc2c(=O)n1-c1ccccc1Cl	i	27*	i	i	i	203%*	i	i	i
Cc1cccc(NC(=O)Nc2c(C)n(C)n(-c3ccccc3)c2=O)c1C	i	i	i	i	i	.	.	.	.
CCCc1[nH]nc2c1C(c1ccoc1)C(C#N)=C(N)O2 (centres undefined)	i	i	i	i	i	.	.	.	.
CS(=O)(=O)c1ccc(-c2cn3cc(C(=O)O)ccc3n2)cc1	i	i	i	i	i	.	.	.	.
CCOc1ccc(NS(=O)(=O)c2ccc(C(=O)NCc3cccnc3)cc2)cc1	i	i	i	i	i	.	.	.	.
Cc1occc1-c1nnc(SCC(=O)N2CCc3ccccc32)o1	i	37*	i	i	i	207%*	i	i	i
CCn1c(Cc2ccccc2)nnc1SCC(=O)Nc1ccc(C)cc1	i	i	i	i	i	.	.	.	.
CCCN1CCN(c2nc(-c3cccs3)nc3ccccc23)CC1	i	i	i	i	i	.	.	.	.
Cc1cc(C)cc(N/C(N)=N/c2nc(C)cc(C)n2)c1	i	33*	i	i	i	132%*	i	i	i
Cc1cc(C)n(-c2nc(C)nc(NCc3ccccc3)n2)n1	i	34*	i	i	i	130%*	i	i	i
O=c1[nH][nH]c(-c2ccccc2)c1C=Nc1ccc(OC(F)(F)F)cc1	i	33*	i	i	i	184%*	i	i	i
CCc1[nH]nc2c1C(c1ccc(Br)s1)C(C#N)=C(N)O2 (centres undefined)	i	48*	i	.	.	146%*	i	i	i
Cc1ccc2[nH]c3c(c2c1)CCC3=O	i	i	i	i	i	.	.	.	.
Cc1sc2nc(SCC(=O)NCc3ccco3)n(C)c(=O)c2c1C	i	i	i	i	i	.	.	.	.
CCOc1cc(/C=C/C(=O)c2ccc(OC)c(CN3CCOCC3)c2)cc(Br)c1O	i	143*	i	i	i	675%*	i	i	131*
